Measured values as given in ChEMBL document CHEMBL1909630, “Azaxanthene based selective glucocorticoid receptor modulators: design, synthesis, and pharmacological evaluation of (S)-4-(5-(1-((1,3,4-thiadiazol-2-yl)amino)-2-methyl-1-oxopropan-2-yl)-5H-chromeno[2,3-b]pyridin-2-yl)-2-fluoro-N,N-dimethylbenzamide (BMS-776532) and its methylene homologue …” (J Med Chem, 2011).

Columns and labels:
[1] = test system: Blood; experiment: Antiinflammatory activity in Sprague-Dawley rat whole blood assessed as inhibition of LPS-induced TNFalpha production
[2] = Tmax in Sprague-Dawley rat at 10 mg/kg, po; assay type: ADME, organism-based; set-up: dose 10 mg/kg, route oral; details: in vivo
Outline: (§1)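 Male Sprague-Dawley rats received a single intravenous (1 mg/kg) or oral (10 or 50 mg/kg) dose. Plasma pharmacokinetic parameters were derived from these profiles.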

[3] = AUC in Sprague-Dawley rat at 50 mg/kg, po; assay type: ADME, organism-based; set-up: dose 50 mg/kg, route oral; details: plasma
Outline: as §1

[4] = test system: Blood; experiment: Antiinflammatory activity in human whole blood assessed as inhibition of LPS-induced TNFalpha production after overnight incubation by ELISA; assay type: functional, tissue-based
Outline: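 Whole blood from two donors per experiment was collected into ACD-A. Compounds were added and the blood was incubated about 20 h at 37 °C under 5% CO2. Blood was then stimulated for 5 h with LPS (final 100 ng/mL, for TNFα) or IL-1β (final 10 ng/mL, for IL-8). Plasma TNFα or IL-8 was measured by ELISA. Efficacy was expressed as % of dexamethasone, and values are means of at least two experiments.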

[5] = test system: Rattus norvegicus; experiment: Antiinflammatory activity in Sprague-Dawley rat assessed as carrageenan-induced paw edema at 30 mg/kg, po administered as a single dose 2 hrs before carrageenan challenge measured 4 hrs post carrageenan challenge by plethysmometry relative to control
[6] = test system: Rattus norvegicus; experiment: Antiinflammatory activity in po dosed Freund's complete adjuvant-induced Lewis rat arthritis model assessed as reduction in progression of arthritis; assay type: functional, organism-based
Outline: (§2)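 Male Lewis rats were inoculated with Mycobacterium butyricum in incomplete Freund's adjuvant. Oral dosing was daily and preventative, running from day 0 to day 21. Onset and progression of arthritis were followed, and ED50 was estimated from the dose response.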

[7] = Membrane permeability by PAMPA; assay type: ADME
[8] = AUC in Sprague-Dawley rat at 10 mg/kg, po; assay type: ADME, organism-based; set-up: dose 10 mg/kg, route oral; details: plasma
Outline: as §1

[9] = Tmax in Sprague-Dawley rat at 50 mg/kg, po; assay type: ADME, organism-based; set-up: dose 50 mg/kg, route oral; details: in vivo
Outline: as §1

[10] = molecular target: T1, Glucocorticoid receptor (Homo sapiens, UniProt P04150); experiment: Transrepression activity at glucocorticoid receptor alpha in phorbol myristate acetate-stimulated human A549 cells assessed as inhibition of AP1 response element by luciferase reporter gene assay; assay type: cell-based
T1 sequence (P04150 whole entry): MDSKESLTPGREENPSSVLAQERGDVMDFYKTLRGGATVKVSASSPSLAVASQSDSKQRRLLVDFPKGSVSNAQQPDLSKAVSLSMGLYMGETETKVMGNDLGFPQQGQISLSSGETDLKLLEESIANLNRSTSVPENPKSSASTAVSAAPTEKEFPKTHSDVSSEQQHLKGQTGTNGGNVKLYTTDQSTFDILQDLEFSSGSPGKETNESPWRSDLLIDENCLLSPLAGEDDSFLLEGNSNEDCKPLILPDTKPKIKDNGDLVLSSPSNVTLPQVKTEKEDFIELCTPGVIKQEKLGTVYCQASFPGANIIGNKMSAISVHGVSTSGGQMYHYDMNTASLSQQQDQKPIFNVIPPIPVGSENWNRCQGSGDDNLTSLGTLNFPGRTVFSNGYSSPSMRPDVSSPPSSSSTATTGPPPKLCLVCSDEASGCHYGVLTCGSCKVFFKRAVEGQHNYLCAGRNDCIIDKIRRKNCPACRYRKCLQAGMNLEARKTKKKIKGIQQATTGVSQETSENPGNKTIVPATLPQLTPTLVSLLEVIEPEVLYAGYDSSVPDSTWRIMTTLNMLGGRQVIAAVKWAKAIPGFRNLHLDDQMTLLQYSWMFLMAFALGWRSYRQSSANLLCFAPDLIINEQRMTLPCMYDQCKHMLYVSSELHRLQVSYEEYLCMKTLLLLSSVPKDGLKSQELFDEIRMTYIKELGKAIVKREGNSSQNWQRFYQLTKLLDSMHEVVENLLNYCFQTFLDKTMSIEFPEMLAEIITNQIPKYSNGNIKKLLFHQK

[11] = test system: Blood; experiment: Antiinflammatory activity in human whole blood assessed as inhibition of TNF-alpha-induced IL-8 production after overnight incubation by ELISA relative to dexamethasone; assay type: functional
[12] = molecular target: T1, Glucocorticoid receptor; experiment: Transactivation activity at GR-alpha in human NP1 Hela cells assessed as inhibition of GAL4-DBD after 20 hrs by luciferase reporter gene assay; assay type: cell-based
[13] = test system: MG-63; experiment: Induction of glutamine synthase expression in human MG63 cells after overnight incubation by spectrophotometry relative to prednisolone; assay type: cell-based
[14] = Oral bioavailability in Sprague-Dawley rat at 50 mg/kg; assay type: ADME, organism-based; details: in vivo
Outline: as §1

[15] = Drug level in plasma of Sprague-Dawley rat at 30 mg/kg, po measured after 6 hrs; assay type: ADME, organism-based; set-up: dose 30 mg/kg, route oral; details: read-out: Drug uptake
Outline: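 Plasma exposure was measured in Sprague-Dawley rats 6 h after a single oral dose of 30 mg/kg given in the carrageenan paw edema study.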

[16] = test system: Rattus norvegicus; experiment: Antiinflammatory activity in po dosed Freund's complete adjuvant-induced Lewis rat arthritis model assessed as reduction in onset of arthritis; assay type: functional, organism-based
Outline: as §2

[17] = Volume of distribution at steady state in Sprague-Dawley rat at 1 mg/kg, iv; assay type: ADME, organism-based; set-up: dose 1 mg/kg, route intravenous; details: in vivo, read-out: Vdss
Outline: as §1

Compound	EC50 [1]	Tmax [2]	AUC [3]	EC50 [4]	level, % of control at 30 mg/kg [5]	Activity [6]	permeability [7]	AUC [8]	Tmax [9]	EC50 [10]	Imax [11]	EC50 [12]	Emax [13]	bioavailability [14]	concentration at 6 h [15]	Activity [16]	Vd [17]
CN(C)C(=O)c1ccc(-c2ccc3c(n2)Oc2ccccc2[C@H]3C(C)(C)C(=O)Nc2nncs2)cc1F	0.189 µM	1.3 h	20200 ng·h/mL	0.83 µM	42%	Dose-dependent effect	permeable	673 ng·h/mL	1.7 h	0.0332 µM	55%	0.143 µM	33%	119%	788 nM	Dose-dependent effect	1 L/kg
CCN(C)C(=O)c1ccc(-c2ccc3c(n2)Oc2ccccc2[C@@H]3C(C)(C)C(=O)Nc2nncs2)cc1F	0.215 µM	1 h	28100 ng·h/mL	0.379 µM	54%	Dose-dependent effect	permeable	904 ng·h/mL	3.3 h	0.0177 µM	76%	0.113 µM	53%	107%	1110 nM	Dose-dependent effect	0.5 L/kg
